The source of these data is ChEMBL document CHEMBL1130056, “Novel and selective partial agonists of 5-HT3 receptors. 2. Synthesis and biological evaluation of piperazinopyridopyrrolopyrazines, piperazinopyrroloquinoxalines, and piperazinopyridopyrroloquinoxalines” (J Med Chem, 1997).

As a reminder, the IC50 is the midpoint of a concentration-inhibition curve. Read a high IC50 as a need for much substance. As a reminder, the Inhibition is the change of the read-out against control, counted positive when it falls. What is called EC50 is the concentration at which the effect is half-maximal. High values mean a need for much substance, low ones an effect from little substance.

For assay [1], the target named is 5-hydroxytryptamine receptor 2A (Bos taurus, UniProt Q75Z89). Put plainly: Binding affinity against 5-hydroxytryptamine 2A receptor was measured using [3H]ketanserin as radioligand. Put shortly: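 Bovine frontal cortex membranes (0.6 mg protein/mL) with 0.8 nM [3H]ketanserin and 100 nM WB4101, 37 °C for 30 min, in 50 mM Tris-HCl pH 7.4 plus 5 mM MgCl2, 10 mM NaCl, 0.5 mM EDTA, 10 μM pargyline. 10 μM spiperone defined nonspecific binding. Reported as log IC50 ± SEM.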
Sequence of 5-hydroxytryptamine receptor 2A (Q75Z89 whole entry): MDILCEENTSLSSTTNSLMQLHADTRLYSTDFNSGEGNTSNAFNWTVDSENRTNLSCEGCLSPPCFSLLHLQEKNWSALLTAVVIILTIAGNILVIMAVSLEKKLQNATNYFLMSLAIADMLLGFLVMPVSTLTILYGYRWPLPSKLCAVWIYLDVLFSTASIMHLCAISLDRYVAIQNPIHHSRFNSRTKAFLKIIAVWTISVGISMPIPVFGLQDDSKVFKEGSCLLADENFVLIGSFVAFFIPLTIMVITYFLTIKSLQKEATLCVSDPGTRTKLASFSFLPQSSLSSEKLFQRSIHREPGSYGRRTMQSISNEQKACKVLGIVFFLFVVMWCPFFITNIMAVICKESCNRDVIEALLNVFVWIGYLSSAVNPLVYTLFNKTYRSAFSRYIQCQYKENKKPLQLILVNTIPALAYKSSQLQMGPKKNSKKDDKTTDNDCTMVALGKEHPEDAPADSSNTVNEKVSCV

Assay [2] concerns the target Serotonin 3 (5-HT3) receptor. Put plainly: Binding affinity against 5-hydroxytryptamine 3 receptor was measured using [3H]granisetron as radioligand. Type of assay: protein-complex assay.
The subject of assay [3] is Rattus norvegicus. Put plainly: In Vivo 5-HT3 agonist activity in the Von Bezold-Jarisch reflex decrease in heart rate in rats at 120 (ug/kg) dose. It is filed as functional. The gist of the method:
(§1)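 Fasted male Crl:CD(SD)BR rats (280–320 g) under urethane (1.25 g/kg ip); heart rate from cannulated carotid artery. Compound in saline given iv via jugular cannula. Read-out is fall in heart rate as percent of pre-treatment baseline.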

The next assay deals with NG108-15. Put plainly: In Vitro 5-HT3 agonist activity on the [14C]guanidinium accumulation in NG 108-15 cells. The note with it: Murinae. It is filed as functional, cell-based. Put shortly: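 NG 108-15 cells grown 2 days, washed, then incubated 10 min at 37 °C in HEPES buffer pH 7.4 with 10 mM guanidinium chloride, 200–250 nCi [14C]guanidinium, 10 μM substance P and drug. After ice-cold choline wash, cells dissolved in NaOH and radioactivity counted. EC50 from triplicates per concentration; mean ± SEM of three determinations.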

Assay [4] relates to Rattus norvegicus. The assay can be described thus: In Vivo 5-HT3 antagonist activity in the Von Bezold-Jarisch reflex in rats after intravenous dose of 120 (ug/kg). Type of assay: functional. Put shortly:
(§2)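 Urethane-anesthetized (1.25 g/kg ip) fasted male Crl:CD(SD)BR rats; heart rate from carotid cannula. Compound in saline iv via jugular vein, usually 5 min before 5-HT bolus (30 μg/kg iv).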

Assay [5] concerns the target 5-hydroxytryptamine receptor 1B (Rattus norvegicus, UniProt P28564). The assay can be described thus: Binding affinity towards 5-hydroxytryptamine 1B receptor was measured using [3H]5-HT as radioligand. Put shortly:
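Rat frontal cortex and striatum membranes (0.8 mg protein/mL), 2 nM [3H]-5-OH-tryptamine, 1 μM spiperone, 50 nM mesulergine; 25 °C, 30 min; 50 mM Tris-HCl pH 7.4, 4 mM CaCl2, 10 μM pargyline. Nonspecific binding with 10 μM propranolol. Expressed as log IC50 ± SEM.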

Assay [6] has as its system Rattus norvegicus. The assay can be described thus: In Vivo 5-HT3 agonist activity in the Von Bezold-Jarisch reflex decrease in heart rate in rats at 60 (ug/kg) dose. It is filed as functional. The gist of the method:
as §1

Assay [7] has as its target 5-hydroxytryptamine receptor 1D (Sus scrofa, UniProt P79400). Put plainly: Binding affinity against 5-hydroxytryptamine 1D receptor was measured using [3H]5-HT as radioligand. Put shortly:
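Pig frontal cortex and striatum membranes (0.8 mg protein/mL), 2 nM [3H]-5-OH-tryptamine with 1 μM spiperone and 50 nM mesulergine, 25 °C, 30 min, 50 mM Tris-HCl pH 7.4, 4 mM CaCl2, 10 μM pargyline. Nonspecific binding with 10 μM 5-HT. Expressed as log IC50 ± SEM.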

The test system of assay [8] is Rattus norvegicus. Put plainly: In Vivo 5-HT3 antagonist activity in the Von Bezold-Jarisch reflex in rats after intravenous dose of 60 (ug/kg). Type of assay: functional. The gist of the method: as §2

Sequence of 5-hydroxytryptamine receptor 1B (P28564 whole entry): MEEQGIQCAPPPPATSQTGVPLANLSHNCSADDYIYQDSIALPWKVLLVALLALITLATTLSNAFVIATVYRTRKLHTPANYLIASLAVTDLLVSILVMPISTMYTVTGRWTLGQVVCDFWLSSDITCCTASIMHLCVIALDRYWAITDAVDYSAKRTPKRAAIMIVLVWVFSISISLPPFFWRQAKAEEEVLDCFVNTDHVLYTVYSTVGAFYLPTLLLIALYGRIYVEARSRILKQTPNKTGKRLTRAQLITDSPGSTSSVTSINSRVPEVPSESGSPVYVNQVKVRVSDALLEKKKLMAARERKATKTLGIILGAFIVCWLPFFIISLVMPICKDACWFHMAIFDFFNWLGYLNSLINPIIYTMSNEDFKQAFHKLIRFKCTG
Sequence of 5-hydroxytryptamine receptor 1D (P79400 whole entry): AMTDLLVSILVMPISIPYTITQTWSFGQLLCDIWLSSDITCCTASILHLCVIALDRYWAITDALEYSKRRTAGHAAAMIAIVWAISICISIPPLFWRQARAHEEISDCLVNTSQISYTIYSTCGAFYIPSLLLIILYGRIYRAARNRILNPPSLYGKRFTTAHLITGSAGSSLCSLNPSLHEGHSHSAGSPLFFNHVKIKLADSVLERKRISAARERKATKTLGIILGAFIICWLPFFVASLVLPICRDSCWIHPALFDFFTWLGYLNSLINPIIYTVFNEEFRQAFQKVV

Turning to `c1ccc(CN2CCN(c3nc4cccnc4n4cccc34)CC2)cc1`, the IC50 is 15.1 µM in [1] and 13.2 µM in [5]. The “-Log IC50” value in assay [2] was determined as 12.09. Further, the Inhibition in the assay on Rattus norvegicus [3] was 59%; in the assay on Rattus norvegicus [4], 40%. This compound had a 50% effective concentration (EC50) with NG108-15 of 0.032 µM.

As to `c1ccc(CN2CCN(c3nc4ccccc4n4cccc34)CC2)cc1`, the Inhibition came to 54% in the assay with Rattus norvegicus [6] and 80% in the assay with Rattus norvegicus [8]. In addition, the IC50 in [7] was 24 µM; in assay [1], 10.5 µM; in assay [5], 12.9 µM. The “-Log IC50” value in [2] is reported as 9.45. The same compound returned an EC50 with NG108-15 of 0.018 µM.
